According to ChEMBL document CHEMBL1157331, “Xenicane-type diterpenes with cytotoxicity from Xenia florida” (J Nat Prod, 2006):
≈ marks a conversion by molar mass, not a printed value.

Tests used:
[1] = tested on: KB; test: Cytotoxicity against human KB cells after 72 hrs; type: functional; details: read-out: ED50 (the source's name)
In short: (§1)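 Methylene blue binding to fixed cell monolayers. 2880 cells/well seeded, 3 h later sample added; samples prepared at […], incubated 37 °C for 3 days. Absorbance read at 650 nm. ED50 is the concentration giving 50% reduction of absorbance versus untreated cells. Mitomycin as positive control.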

[2] = tested on: WiDr; test: Cytotoxicity against human WiDr cells after 72 hrs; type: functional, cell-based; details: for EC50: read-out: ED50 (the source's name); in short: as §1
[3] = Cytotoxicity against human Hepa cells after 72 hrs; type: functional; details: read-out: ED50 (the source's name); in short: as §1

| Structure (SMILES) | EC50 [1] [µg/mL] | EC50 [2] [µg/mL] | EC50 [3] [µg/mL] | IC50 [2] [µM] |
| --- | --- | --- | --- | --- |
| C=C1[C@@H]2[C@H](OC(C)=O)OC=C([C@H](OC(C)=O)[C@@H](C=C(C)C)OC(C)=O)[C@H]2CC/C(C)=C/[C@@H](OC(=O)c2ccccc2)[C@H]1OC(=O)c1ccccc1 | > 20 | > 20 | > 20 | – |
| C=C1C(=O)[C@H](OC(=O)c2ccccc2)/C=C(\C)CC[C@@H]2C([C@H](OC(C)=O)[C@@H](C=C(C)C)OC(C)=O)=CO[C@@H](OC(C)=O)[C@@H]12 | > 20 | > 20 | > 20 | – |
| C=C1[C@@H]2[C@H](OC(C)=O)OC=C([C@H](OC(C)=O)[C@@H](C=C(C)C)OC(C)=O)[C@H]2CC/C(C)=C/[C@@H](OC(=O)c2ccccc2)[C@H]1O [FLORXENILIDE A] | > 20 | 2.73 (≈ 4.58 µM) | > 20 | 4.5 |
| C=C1[C@@H]2[C@H](OC(C)=O)OC=C([C@H](OC(C)=O)[C@@H](C=C(C)C)OC(C)=O)[C@H]2CC[C@]2(C)O[C@H]2[C@@H](OC(=O)c2ccccc2)[C@H]1O [FLORXENILIDE B] | 11.4 (≈ 18.6 µM) | 1.88 (≈ 3.07 µM) | 8.03 (≈ 13.1 µM) | 3.7 |
| CO[C@@]12CC[C@H](OC(C)=O)[C@@](C)(CC[C@@H]3/C(=C\C=C\C(C)(C)O)COC(=O)[C@H]31)C2 [FLORXENILIDE C MONOACETATE] | > 20 | > 20 | > 20 | – |
| CO[C@@]12CC[C@H](O)[C@@](C)(CC[C@@H]3/C(=C\C=C\C(C)(C)O)COC(=O)[C@H]31)C2 [FLORXENILIDE C] | > 20 | > 20 | > 20 | – |
| CO[C@@]12[C@H](COC(N)=O)C3=C(C(=O)C(C)=C(N)C3=O)N1C[C@@H]1N[C@@H]12 [MITOMYCIN] | 0.56 (≈ 1.67 µM) | 0.35 (≈ 1.05 µM) | 0.04 (≈ 0.12 µM) | – |
